Source: the RNAGym collection of RNA variant scans (doi:10.1126/science.aae0568)
Variants at the floor of the assay were thinned out.

B1: tRNA (parent)
chain: GUUCCGUUGGCGUAAUGGUAACGCGUCUCCCUCCUAAGGAGAAGACUGCGGGUUCGAGUCCCGUACGGAACG

Variants of: B1
Experiment: yeast fitness relative to wild type (ratio to wild type); higher = fitter; tRNA-Arg(CCU), competitive growth, 37 C, YPD
In short: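 Start and end populations of a pooled competition were compared by 100-nucleotide paired-end sequencing of gene amplicons. The Saccharomyces cerevisiae strains carried tRNA-Arg(CCU) gene variants at the native genomic locus, synthesised with a 3% per-site mutation rate at 69 sites, and competed in YPD at 37°C for 24 hours in six parallel replicates. Darwinian fitness relative to wild type was based on the change in genotype frequencies. Genotypes required ≥ 100 starting reads, and estimates < 0.5 were set to 0.5.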

**Q.** For GUUCCGUUGGCGUAAUGGUAACGCGUCUCCCUCCUAAGGAGAAGAGUACGGGUUCGAGUCCCGUACGGAACG [C46G G48A], which yeast fitness is on record?
**A.** 0.998

**Q.** For GUUCCGUUGGCGUAAUGGUAACGCGUCUCCCUCCUAAGGAGAAGAUUGCGCGUUCGAGUCCCGAACGGAACG [C46U G51C U64A], which yeast fitness is on record?
**A.** ≤ 0.5

**Q.** For GUUCCGUUGGCGUAAUGGUAACGCGUCUCCCUCCUAAGGAGAAGACCGCGGGUUCGAGUCCCGUCGGGAACG [U47C A65C C66G], which yeast fitness is on record?
**A.** ≤ 0.5

**Q.** For GUUCCGUUGGCGUAAUGGUAACGCGUCUCCCUCCUAAGGAGAAGAGUGCGGGAUCGAGUCCCGUACGGAACG [C46G U53A], which yeast fitness is on record?
**A.** 0.75

**Q.** Which yeast fitness does the source give for GUUCCGUUGGCGUAAUGGUAACGCGUCUCCCUCCUAAGGAGAAGAGUACGGAUUCGAGUCCCGUACGGAACG [C46G G48A G52A] here?
**A.** 0.913

**Q.** For GUUCCGUUGGCGUAAUGGUAACGCGUCUCCCUCCUAAGGAGAAGAGUGCGGGUUCGAAUCCCGUACGGAACG [C46G G58A], which yeast fitness is on record?
**A.** 0.989

**Q.** With GUUCCGUUGGCGUAAUGGUAACGCGUCUCCCUCCUAAGGAGAAGAUUGCGGGUCCGAGUCCCGUACGGAACG [C46U U54C] as the variant, how does the yeast fitness read?
**A.** 0.717

**Q.** Which yeast fitness does the source give for GUUCCGUUGGCGUAAUGGUAACGCGUCUCCCUCCUAAGGAGAAGAGUGCGGGUGCGAGUCCCGUACGGAACG [C46G U54G] here?
**A.** 0.527

**Q.** For GUUCCGUUGGCGUAAUGGUAACGCGUCUCCCUCCUAAGGAGAAGAGUGCGGGUACGAGUCCCGUACGGAACG [C46G U54A], which yeast fitness is on record?
**A.** 0.702

**Q.** With GUUCCGUUGGCGUAAUGGUAACGCGUCUCCCUCCUAAGGAGAAGACAGCAGGUUCGAGUCCCGUACGGAACG [U47A G50A] as the variant, how does the yeast fitness read?
**A.** 0.831

**Q.** For GUUCCGUUGGCGUAAUGGUAACGCGUCUCCCUCCUAAGGAGAAGAGUGCGGGUUCGAGUCCAGUACGGAACG [C46G C62A], which yeast fitness is on record?
**A.** 0.873

**Q.** Which yeast fitness does the source give for GUUCCGUUGGCGUAAUGGUAACGCGUCUCCCUCCUAAGGAGAAGACAGCGGGUUCGAGUCCCGUACGCAACG [U47A G68C] here?
**A.** 0.606

**Q.** Which yeast fitness does the source give for GUUCCGUUGGCGUAAUGGUAACGCGUCUCCCUCCUAAGGAGAAGACAGUGGGUUCGAGUCCCGUCCGGAACG [U47A C49U A65C] here?
**A.** 0.702

**Q.** Which yeast fitness does the source give for GUUCCGUUGGCGUAAUGGUAACGCGUCUCCCUCCUAAGGAGAAGAUUGCGGGUUUGAGUCCCGUACGGAACG [C46U C55U] here?
**A.** 0.823

**Q.** With GUUCCGUUGGCGUAAUGGUAACGCGUCUCCCUCCUAAGGAGAAGAUUGCGGGUUGGAGUCCCGUACGGAACG [C46U C55G] as the variant, how does the yeast fitness read?
**A.** 0.65

**Q.** Which yeast fitness does the source give for GUUCCGUUGGCGUAAUGGUAACGCGUCUCCCUCCUAAGGAGAAGAUUGCGGGUUCGAGUCCCGUACGAAACG [C46U G68A] here?
**A.** 0.9

**Q.** With GUUCCGUUGGCGUAAUGGUAACGCGUCUCCCUCCUAAGGAGAAGAUUGCGGGUUCGAGUCCCGUACGUAACG [C46U G68U] as the variant, how does the yeast fitness read?
**A.** 0.857

**Q.** For GUUCCGUUGGCGUAAUGGUAACGCGUCUCCCUCCUAAGGAGAAGAUUGCGGGUUCGAGUCCCGUACCGAACG [C46U G67C], which yeast fitness is on record?
**A.** 1.02

**Q.** With GUUCCGUUGGCGUAAUGGUAACGCGUCUCCCUCCUAAGGAGAAGAUUGCGGGUUCGAGUCCCGUCCGGAACG [C46U A65C] as the variant, how does the yeast fitness read?
**A.** 0.997

**Q.** Which yeast fitness does the source give for GUUCCGUUGGCGUAAUGGUAACGCGUCUCCCUCCUAAGGAGAAGAAUGCGGGUUCGAGUCUCGUACGGGACG [C46A C61U A69G] here?
**A.** ≤ 0.5

**Q.** For GUUCCGUUGGCGUAAUGGUAACGCGUCUCCCUCCUAAGGAGAAGAAUGCGGGUUCGAGUCUCGUACGGAACG [C46A C61U], which yeast fitness is on record?
**A.** 0.901

**Q.** Which yeast fitness does the source give for GUUCCGUUGGCGUAAUGGUAACGCGUCUCCCUCCUAAGGAGAAGAGUGAGGGUUCGAGUCUCGUACGGAACG [C46G C49A C61U] here?
**A.** 0.597

**Q.** Which yeast fitness does the source give for GUUCCGUUGGCGUAAUGGUAACGCGUCUCCCUCCUAAGGAGAAGACAACGGGUUCGAGUCCCGUACGGAACG [U47A G48A] here?
**A.** 0.867

**Q.** For GUUCCGUUGGCGUAAUGGUAACGCGUCUCCCUCCUAAGGAGAAGAUUCCGGGUUCGAGUCCUGUACGGAACG [C46U G48C C62U], which yeast fitness is on record?
**A.** 1.03

**Q.** Which yeast fitness does the source give for GUUCCGUUGGCGUAAUGGUAACGCGUCUCCCUCCUAAGGAGAAGACCGUGGGUUCGAGUCCCGUACGCAACG [U47C C49U G68C] here?
**A.** 0.582

**Q.** With GUUCCGUUGGCGUAAUGGUAACGCGUCUCCCUCCUAAGGAGAAGUCUGCGGGUUCGAGUCCCGAACGGAACG [A45U U64A] as the variant, how does the yeast fitness read?
**A.** 0.708

**Q.** Which yeast fitness does the source give for GUUCCGUUGGCGUAAUGGUAACGCGUCUCCCUCCUAAGGAGAAGAAUGCGGGUUCGAGUCCUGUACGGUACG [C46A C62U A69U] here?
**A.** 0.735

**Q.** With GUUCCGUUGGCGUAAUGGUAACGCGUCUCCCUCCUAAGGAGAAGAUUGCAGGUUCGAGUCCCGUAGGGAACG [C46U G50A C66G] as the variant, how does the yeast fitness read?
**A.** ≤ 0.5

**Q.** For GUUCCGUUGGCGUAAUGGUAACGCGUCUCCCUCCUAAGGAGAAGAUUGCGGGUUCGAGUUCCGUCCGGAACG [C46U C60U A65C], which yeast fitness is on record?
**A.** 0.589

**Q.** Which yeast fitness does the source give for GUUCCGUUGGCGUAAUGGUAACGCGUCUCCCUCCUAAGGAGAAGAUUGCGGGUUCGAAUCCUGUACGGAACG [C46U G58A C62U] here?
**A.** 0.665

**Q.** Which yeast fitness does the source give for GUUCCGUUGGCGUAAUGGUAACGCGUCUCCCUCCUAAGGAGAAGACAGCGGGUUCGAGUCCGGUACGGAACG [U47A C62G] here?
**A.** 0.856

**Q.** Which yeast fitness does the source give for GUUCCGUUGGCGUAAUGGUAACGCGUCUCCCUCCUAAGGAGAAGAAUGCGGGUUCGAGUUCCGUACGGAACG [C46A C60U] here?
**A.** 0.83

**Q.** Which yeast fitness does the source give for GUUCCGUUGGCGUAAUGGUAACGCGUCUCCCUCCUAAGGAGAAGAGUGCGGGUUCGGGUCCCGUACGGAACG [C46G A57G] here?
**A.** 0.987

**Q.** Which yeast fitness does the source give for GUUCCGUUGGCGUAAUGGUAACGCGUCUCCCUCCUAAGGAGAAGUCCGCGGGUUCGAGUCCCGUACGGAACG [A45U U47C] here?
**A.** 0.995

**Q.** With GUUCCGUUGGCGUAAUGGUAACGCGUCUCCCUCCUAAGGAGAAGUCAGCGGGUUCGAGUCCCGUACGGAACG [A45U U47A] as the variant, how does the yeast fitness read?
**A.** 0.786

**Q.** Which yeast fitness does the source give for GUUCCGUUGGCGUAAUGGUAACGCGUCUCCCUCCUAAGGAGAAGAUUGAGGGUUUGAGUCCCGUACGGAACG [C46U C49A C55U] here?
**A.** 0.678

**Q.** With GUUCCGUUGGCGUAAUGGUAACGCGUCUCCCUCCUAAGGAGAAGUCUGCGGGUUCGAGUCCCCUACGGAACG [A45U G63C] as the variant, how does the yeast fitness read?
**A.** 0.542

**Q.** Which yeast fitness does the source give for GUUCCGUUGGCGUAAUGGUAACGCGUCUCCCUCCUAAGGAGAAGAUUCCGGGUUCGAGUCCCGUACGGAACG [C46U G48C] here?
**A.** 0.951
